Activity calls are given as the source filed them. The calls are words filed in the database; no cut-off is given here.
Tests used:
U2OS [1] = experiment: Activation of p53 in human U2OS cells expressing EGFP assessed as increase of EGFP expression at 2.5 uM after 48 hrs relative to Nutlin-3; type: cell-based
In short: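 U2OS-pLV cells carrying an integrated p53-responsive EGFP reporter; compounds at 2.5 μM for 48 h. Read-out is the percentage of EGFP-positive cells, counted by high-content screening. The value is the ratio to the response with Nutlin-3, which is set as 1.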

U2OS [2] = experiment: Cytotoxicity against human U2OS cells expressing p53 assessed as number of cells by Hoechst stain staining relative to Nutlin-3; type: functional
In short: (§1)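 p53+ and p53− cells treated, then Hoechst-stained; surviving cells counted. The value is the ratio of compound effect to Nutlin-3 effect, which is set as 1.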

U2OS [3] = experiment: Cytotoxicity against human p53 deficient U2OS cells assessed as number of cells by Hoechst stain staining relative to Nutlin-3; type: functional; in short: as §1
[4] = Chemical stability of the compound assessed as compound hydrolysis at 50 uM in HEPES buffer incubated for 12 hrs at pH 7.5 at 37 degC by UV-visible spectrometry; type: physicochemical; conditions: pH 7.5, 12 h
In short: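 Hydrolysis followed by UV−vis spectrometry after incubation for 12 h at pH 7.5 and 37 °C.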

[5] = Chemical stability of the compound assessed as compound hydrolysis at 50 uM in Opti-Mem solution incubated for 12 hrs at pH 7.5 at 37 degC by UV-visible spectrometry; type: physicochemical; conditions: buffer, pH 7.5, 12 h
U2OS [6] = experiment: Activation of p53 in human U2OS cells assessed as increase of MDM2 expression at 2.5 uM after 12 hrs by Western blotting; type: cell-based
[7] = target: Cellular tumor antigen p53 (Homo sapiens) (UniProt P04637); experiment: Stabilization of p53 in human U2OS cells assessed as intracellular p53 level at 0.5 uM after 12 hrs by Western blotting; type: cell-based
U2OS [8] = experiment: Activation of p53 in human U2OS cells assessed as increase of MDM2 expression at 0.5 uM after 12 hrs by Western blotting; type: cell-based

Chain of Cellular tumor antigen p53 (Homo sapiens) (P04637 whole entry, looked up): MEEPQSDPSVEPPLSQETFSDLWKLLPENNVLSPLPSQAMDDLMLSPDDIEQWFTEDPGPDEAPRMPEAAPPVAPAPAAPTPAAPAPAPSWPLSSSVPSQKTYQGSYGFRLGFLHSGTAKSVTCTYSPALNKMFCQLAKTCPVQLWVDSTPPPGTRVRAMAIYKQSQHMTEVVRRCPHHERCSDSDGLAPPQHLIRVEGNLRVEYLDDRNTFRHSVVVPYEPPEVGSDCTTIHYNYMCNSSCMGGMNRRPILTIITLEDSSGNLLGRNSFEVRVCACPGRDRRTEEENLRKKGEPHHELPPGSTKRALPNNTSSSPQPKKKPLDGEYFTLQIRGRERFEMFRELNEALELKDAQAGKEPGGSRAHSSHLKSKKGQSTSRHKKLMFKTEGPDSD

Row | SMILES | Ratio (U2OS [1]) | Ratio (U2OS [2]) | Ratio (U2OS [3]) | also measured
1 | O=C(NCc1ccccc1)c1ccc(/N=C2\C(=O)N(CN3CCN(Cc4ccccc4)CC3)c3ccccc32)cc1 | 4.2 | 0.1 | 0.19 | –
2 | C[C@H](NC(=O)c1ccc(/N=C2\C(=O)N(CN3CCN(Cc4ccccc4)CC3)c3ccccc32)cc1)c1ccccc1 | 8.7 | 0.04 | 0.27 | –
3 | O=C1Nc2ccccc2/C1=N/c1ccc(C(=O)NCc2ccccc2)cc1 | – | – | – | Stability [4]: Unstable; Stability [5]: Unstable
4 | COc1ccc(C2=N[C@@H](c3ccc(Cl)cc3)[C@@H](c3ccc(Cl)cc3)N2C(=O)N2CCNC(=O)C2)c(OC(C)C)c1 | – | – | – | Activity (U2OS [6]): inactive
5 | O=C(NCc1ccccc1)c1ccc(/N=C2\C(=O)N(CN3CCN(c4ccccc4F)CC3)c3ccccc32)cc1 | 3.6 | 0.11 | 0.24 | –
6 | O=C(NCc1ccccc1)c1ccc(/N=C2\C(=O)N(CN3CCN(c4ccccc4)CC3)c3ccccc32)cc1 | 3.9 | 0.22 | 0.4 | Activity (U2OS [6]): inactive
7 | COc1cccc2c1C(=O)c1c(O)c3c(c(O)c1C2=O)C[C@@](O)(C(=O)CO)C[C@@H]3O[C@H]1C[C@H](N)[C@H](O)[C@H](C)O1 | – | – | – | Activity [7]: Active; Activity (U2OS [8]): inactive
8 | O=C1C(=O)N(CN2CCN(c3ccccc3)CC2)c2ccccc21 | – | – | – | Stability [4]: Unstable; Stability [5]: Unstable
9 | CN(Cc1ccccc1)CN1C(=O)/C(=N\c2ccc(C(=O)NCc3ccccc3)cc2)c2ccccc21 | 3.1 | 0.14 | 0.41 | –
10 | O=C(NCc1ccccc1)c1ccc(/N=C2\C(=O)N(CN3CCC(Cc4ccccc4)CC3)c3ccccc32)cc1 | 4.9 | 0.14 | 0.32 | –

From ChEMBL document CHEMBL3621156, “Discovery of Novel Isatin-Based p53 Inducers” (ACS Med Chem Lett, 2015)
